In ChEMBL document CHEMBL1134952, “Dual NK(1) antagonists--serotonin reuptake inhibitors as potential antidepressants. Part 2: SAR and activity of benzyloxyphenethyl piperazine derivatives” (Bioorg Med Chem Lett, 2002):
pIC50: −log10 of the molar value. Activity calls are given as the source filed them. The calls are words filed in the database; no cut-off is given here.

Columns and labels:
[1] = target: Sodium-dependent serotonin transporter (Rattus norvegicus, UniProt P31652); experiment: Binding affinity against Serotonin transporter in rat cerebral cortex using [3H]paroxetine binding assay.; type: tissue-based
Outline: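 Rat cerebral cortex membranes, […] protein, incubated 120 min at 25 °C in 50 mM Tris–HCl pH 7.4 with 2 mM MgCl2 and 0.05 nM radioligand. Nonspecific binding taken as the residual binding with excess imipramine present.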

Substance-P receptor [2] = target: T1, Substance-P receptor (Homo sapiens, UniProt P25103); experiment: Binding affinity against human Tachykinin receptor 1 expressed in CHO cells using [3H]-substance P as the radioligand; less than 50% inhibition at 10e-5 M; type: cell-based
Substance-P receptor [3] = target: T1, Substance-P receptor; experiment: Binding affinity against human Tachykinin receptor 1 expressed in CHO cells using [3H]-substance P as the radioligand; type: cell-based
Gerbillinae = experiment: Dose required to decrease by 45% the duration of the foot-tapping, indicating efficacious central blockade of NK1 receptors; type: functional
Cavia porcellus [4] = experiment: Oral dose required attenuate by 50% the duration of vocalizations in the isolation-induced guinea pig pup by vocalization test; type: functional
Rattus norvegicus = experiment: Intraperitoneal dose required to increase extracellular 5-HT levels to 250% in the frontal cortex of freely moving rats by using intracerebral microdialysis.; type: functional
Cavia porcellus [5] = experiment: Oral dose required attenuate by 99% the duration of vocalizations in the isolation-induced guinea pig pup by vocalization test; type: functional

T1 sequence (P25103 whole entry): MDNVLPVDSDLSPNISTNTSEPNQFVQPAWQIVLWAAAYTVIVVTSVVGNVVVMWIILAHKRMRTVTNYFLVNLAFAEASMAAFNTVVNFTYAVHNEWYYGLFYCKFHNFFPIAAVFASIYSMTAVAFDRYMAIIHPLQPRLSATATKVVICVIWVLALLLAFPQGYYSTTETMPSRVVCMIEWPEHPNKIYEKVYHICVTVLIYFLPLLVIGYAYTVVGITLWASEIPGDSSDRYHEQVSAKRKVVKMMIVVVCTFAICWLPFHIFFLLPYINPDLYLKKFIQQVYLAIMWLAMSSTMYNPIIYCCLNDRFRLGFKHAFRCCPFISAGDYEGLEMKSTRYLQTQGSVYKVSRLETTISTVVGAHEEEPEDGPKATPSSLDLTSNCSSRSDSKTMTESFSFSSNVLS
Chain of Sodium-dependent serotonin transporter (P31652 whole entry): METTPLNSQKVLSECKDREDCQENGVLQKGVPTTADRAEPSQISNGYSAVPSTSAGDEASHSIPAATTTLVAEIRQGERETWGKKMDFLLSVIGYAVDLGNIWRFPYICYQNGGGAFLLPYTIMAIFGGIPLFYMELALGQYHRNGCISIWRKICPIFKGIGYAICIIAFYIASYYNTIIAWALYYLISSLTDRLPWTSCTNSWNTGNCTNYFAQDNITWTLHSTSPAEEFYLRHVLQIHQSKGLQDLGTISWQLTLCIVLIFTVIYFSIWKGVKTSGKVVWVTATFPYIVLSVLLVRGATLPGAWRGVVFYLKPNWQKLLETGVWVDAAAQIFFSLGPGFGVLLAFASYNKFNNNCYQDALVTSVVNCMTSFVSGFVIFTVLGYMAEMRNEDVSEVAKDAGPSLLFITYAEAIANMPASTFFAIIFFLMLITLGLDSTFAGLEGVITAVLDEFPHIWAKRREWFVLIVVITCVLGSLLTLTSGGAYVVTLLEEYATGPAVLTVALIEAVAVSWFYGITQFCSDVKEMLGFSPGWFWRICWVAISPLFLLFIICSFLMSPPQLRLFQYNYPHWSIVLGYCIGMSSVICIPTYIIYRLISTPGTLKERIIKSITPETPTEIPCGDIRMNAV

Structure (SMILES): CC(C)(C)c1cc(COCC(c2ccccc2)N2CCNCC2)cc(C(C)(C)C)c1 (configuration not stated)
- pIC50 [1]: 6.00

Structure (SMILES): CNCCC(Oc1ccc(C(F)(F)F)cc1)c1ccccc1 (configuration not stated)
- Log IC50 (Substance-P receptor [2]): inactive

Structure (SMILES): Clc1cc(Cl)cc(COC[C@@H](c2ccccc2)N2CCNCC2)c1
- pIC50 (Substance-P receptor [3]): 7.60
- pIC50 [1]: 7.90

Structure (SMILES): FC(F)(F)c1cc(COCC(c2ccccc2)N2CCNCC2)cc(C(F)(F)F)c1 (configuration not stated)
- pIC50 (Substance-P receptor [3]): 8.30
- pIC50 [1]: 6.60

Structure (SMILES): Fc1ccc(C(COCc2cc(C(F)(F)F)cc(C(F)(F)F)c2)N2CCNCC2)cc1 (configuration not stated)
- pIC50 (Substance-P receptor [3]): 7.00
- pIC50 [1]: 6.80

Structure (SMILES): CC(C)c1cccc(C(COCc2cc(C(F)(F)F)cc(C(F)(F)F)c2)N2CCNCC2)c1 (configuration not stated)
- pIC50 (Substance-P receptor [3]): 7.40
- pIC50 [1]: 6.50

Structure (SMILES): Fc1cc(F)cc(COCC(c2ccccc2)N2CCNCC2)c1 (configuration not stated)
- pIC50 (Substance-P receptor [3]): 6.70
- pIC50 [1]: 9.10

Structure (SMILES): Clc1cc(Cl)cc(COC[C@H](c2ccccc2)N2CCNCC2)c1
- pIC50 (Substance-P receptor [3]): 8.50
- pIC50 [1]: 8.60

Structure (SMILES): Fc1ccccc1C(COCc1cc(C(F)(F)F)cc(C(F)(F)F)c1)N1CCNCC1 (configuration not stated)
- pIC50 (Substance-P receptor [3]): 8.30
- pIC50 [1]: 6.70

Structure (SMILES): Fc1cc(COCC(c2ccccc2)N2CCNCC2)cc(C(F)(F)F)c1 (configuration not stated)
- pIC50 (Substance-P receptor [3]): 7.90
- pIC50 [1]: 7.80

Structure (SMILES): Fc1cccc(C(COCc2cc(C(F)(F)F)cc(C(F)(F)F)c2)N2CCNCC2)c1F (configuration not stated)
- pIC50 (Substance-P receptor [3]): 8.50
- pIC50 [1]: 6.50

Structure (SMILES): FC(F)(F)c1cc(COCC(c2ccccc2Cl)N2CCNCC2)cc(C(F)(F)F)c1 (configuration not stated)
- pIC50 (Substance-P receptor [3]): 8.80
- pIC50 [1]: 6.70

Structure (SMILES): COc1cccc(C(COCc2cc(C(F)(F)F)cc(C(F)(F)F)c2)N2CCNCC2)c1 (configuration not stated)
- pIC50 (Substance-P receptor [3]): 9.00
- pIC50 [1]: 6.70

Structure (SMILES): Cc1cc(C)cc(COCC(c2ccccc2)N2CCNCC2)c1 (configuration not stated)
- pIC50 (Substance-P receptor [3]): 7.60

Structure (SMILES): COc1ccc(C(COCc2cc(C(F)(F)F)cc(C(F)(F)F)c2)N2CCNCC2)cc1 (configuration not stated)
- pIC50 (Substance-P receptor [3]): 7.30
- pIC50 [1]: 7.00

Structure (SMILES): Clc1cccc(COCC(c2ccccc2)N2CCNCC2)c1 (configuration not stated)
- pIC50 (Substance-P receptor [3]): 6.40
- pIC50 [1]: 8.10

Structure (SMILES): COc1ccccc1C(COCc1cc(C(F)(F)F)cc(C(F)(F)F)c1)N1CCNCC1 (configuration not stated)
- pIC50 (Substance-P receptor [3]): 8.20
- pIC50 [1]: 6.60

Structure (SMILES): FC(F)(F)c1cc(COCC(c2cccc(Cl)c2)N2CCNCC2)cc(C(F)(F)F)c1 (configuration not stated)
- pIC50 (Substance-P receptor [3]): 8.80
- pIC50 [1]: 6.60

Structure (SMILES): FC(F)(F)c1cc(COCC(c2ccc(Cl)c(Cl)c2)N2CCNCC2)cc(C(F)(F)F)c1 (configuration not stated)
- pIC50 (Substance-P receptor [3]): 8.30
- pIC50 [1]: 6.70

Structure (SMILES): Brc1cc(Br)cc(COC[C@H](c2ccccc2)N2CCNCC2)c1
- Dose (Gerbillinae): 3.2e-05 M/kg
- pIC50 (Substance-P receptor [3]): 8.50
- Dose (Cavia porcellus [4]): 1e-05 M/kg
- pIC50 [1]: 8.00
- Dose (Rattus norvegicus): 3.2e-05 M/kg
- Dose (Cavia porcellus [5]): 3.5e-05 M/kg

Structure (SMILES): COc1c(Br)cc(Br)cc1COCC(c1ccccc1)N1CCNCC1 (configuration not stated)
- pIC50 (Substance-P receptor [3]): 8.10
- pIC50 [1]: 8.20

Structure (SMILES): Brc1cc(I)cc(COCC(c2ccccc2)N2CCNCC2)c1 (configuration not stated)
- pIC50 (Substance-P receptor [3]): 8.90
- pIC50 [1]: 7.60

Structure (SMILES): Brc1cc(Br)cc(COC[C@@H](c2ccccc2)N2CCNCC2)c1
- pIC50 (Substance-P receptor [3]): 7.90
- pIC50 [1]: 7.50
